In article PMC5647227 (ACS chemical neuroscience, 2017):
“Also recorded” adds a separate entry of the source.

How the values were obtained:
DOP receptor [1] = biological target: DOP receptor (Rattus norvegicus, UniProt P33533); test: Opioid receptor binding, [3H]DSLET displacement from rat brain membranes
MOP receptor [2] = biological target: MOP receptor (Cavia porcellus, UniProt A0ACM8Q262); test: Guinea pig ileum; format: biochemical; details: read-out: GPI IC50; representative of MOP receptor activation
Chain of MOP receptor (Cavia porcellus, UniProt A0ACM8Q262) (A0ACM8Q262 1-400): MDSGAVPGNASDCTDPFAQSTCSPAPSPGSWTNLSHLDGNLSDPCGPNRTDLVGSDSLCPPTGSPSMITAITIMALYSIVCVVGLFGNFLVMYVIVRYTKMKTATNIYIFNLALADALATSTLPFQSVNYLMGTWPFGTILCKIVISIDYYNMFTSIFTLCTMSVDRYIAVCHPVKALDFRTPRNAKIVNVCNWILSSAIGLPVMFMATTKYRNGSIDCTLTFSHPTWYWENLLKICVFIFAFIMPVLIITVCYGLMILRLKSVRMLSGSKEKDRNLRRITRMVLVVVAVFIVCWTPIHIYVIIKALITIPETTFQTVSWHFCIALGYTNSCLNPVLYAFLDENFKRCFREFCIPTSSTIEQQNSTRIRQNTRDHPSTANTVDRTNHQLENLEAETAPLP

MOP receptor [3] = biological target: MOP receptor (Rattus norvegicus, UniProt P33535); test: Opioid receptor binding, [3H]DAMGO displacement from rat brain membranes
Chain of MOP receptor (Rattus norvegicus, UniProt P33535) (P33535 whole entry): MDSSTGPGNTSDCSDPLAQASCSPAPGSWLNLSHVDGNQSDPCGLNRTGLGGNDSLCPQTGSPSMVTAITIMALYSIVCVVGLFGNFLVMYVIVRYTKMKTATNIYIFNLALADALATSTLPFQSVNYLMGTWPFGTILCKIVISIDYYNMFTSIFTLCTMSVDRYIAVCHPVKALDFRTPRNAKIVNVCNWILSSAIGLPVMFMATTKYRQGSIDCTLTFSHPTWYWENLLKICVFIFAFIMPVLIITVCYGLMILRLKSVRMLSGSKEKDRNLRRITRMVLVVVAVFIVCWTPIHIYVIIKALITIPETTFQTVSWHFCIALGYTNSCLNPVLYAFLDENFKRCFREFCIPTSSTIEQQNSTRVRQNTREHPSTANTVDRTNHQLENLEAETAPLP

hNK1 receptors [4] = biological target: T1, hNK1 receptors (Homo sapiens, UniProt P25103); test: Functional NK1 receptor assay; format: cell-based
T1 sequence (P25103 whole entry): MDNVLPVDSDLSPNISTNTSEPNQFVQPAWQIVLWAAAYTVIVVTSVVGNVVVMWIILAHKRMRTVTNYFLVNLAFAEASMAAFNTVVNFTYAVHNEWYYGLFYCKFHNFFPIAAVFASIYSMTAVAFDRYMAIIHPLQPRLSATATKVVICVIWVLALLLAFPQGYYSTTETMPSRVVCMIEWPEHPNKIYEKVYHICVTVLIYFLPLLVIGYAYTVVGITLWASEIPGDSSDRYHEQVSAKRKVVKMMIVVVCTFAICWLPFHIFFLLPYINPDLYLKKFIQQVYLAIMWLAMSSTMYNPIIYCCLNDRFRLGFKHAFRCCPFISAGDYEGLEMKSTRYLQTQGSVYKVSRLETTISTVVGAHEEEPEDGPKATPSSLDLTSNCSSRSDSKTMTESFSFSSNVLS

DOP receptor [5] = biological target: DOP receptor (Mus musculus, UniProt P32300); test: Mouse vas deferens; format: biochemical
Chain of DOP receptor (Mus musculus, UniProt P32300) (P32300 whole entry): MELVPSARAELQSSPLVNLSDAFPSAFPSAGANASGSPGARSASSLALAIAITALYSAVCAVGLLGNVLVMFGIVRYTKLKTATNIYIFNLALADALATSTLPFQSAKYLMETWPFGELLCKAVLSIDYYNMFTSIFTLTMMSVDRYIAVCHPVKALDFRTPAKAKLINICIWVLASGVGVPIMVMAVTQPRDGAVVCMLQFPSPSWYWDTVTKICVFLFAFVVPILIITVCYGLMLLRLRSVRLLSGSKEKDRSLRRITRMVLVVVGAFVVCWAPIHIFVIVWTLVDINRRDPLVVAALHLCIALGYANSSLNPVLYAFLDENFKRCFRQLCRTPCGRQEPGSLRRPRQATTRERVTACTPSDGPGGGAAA

hNK1 receptors [6] = biological target: T1, hNK1 receptors; test: [3H]Substance-P competition binding assay, hNK1-CHO membranes
naive mice = test: Tail-flick test, acute pain after i.t. administration; format: in vivo, mouse; details: for duration of analgesic effect, tail-flick: 0.1 nmol; for analgesic effect in acute pain model: dose of 1 μg
CCI-exposed mice [7] = test: Neuropathic pain model, von Frey and cold plate tests taken together; format: in vivo, mouse; details: i.t.; for relative analgesic efficacy among hybrids in neuropathic pain model: von Frey and cold plate tests
Outline: (§1)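 CCI mice, unanesthetized, received test compound in water for injections intrathecally by lumbar puncture between L5 and L6, in a 5 μL volume. Doses ranged from about 0.1 to 10 nmol/animal. The cold plate was held at 2 °C and latency to hind-paw lift was timed, with a 30 s cutoff. Testing was done at 30, 90 and 180 min after dosing. Effect was expressed as % MPE.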

CCI-exposed mice [8] = test: Von Frey test, tactile hypersensitivity in neuropathic pain model; format: in vivo, mouse; details: i.t.; for duration of effect, von Frey test: moderate dose ca. 1 nmol (1 μg)
Outline: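 CCI mice, unanesthetized, received test compound in water for injections intrathecally by lumbar puncture between L5 and L6, in a 5 μL volume. Doses ranged from about 0.1 to 10 nmol/animal. Calibrated nylon monofilaments (0.6–6 g, 6 g cutoff) were applied in serial increments to the hind-paw plantar surface until paw withdrawal, shaking or licking. Testing was done at 30, 90 and 180 min after dosing. Effect was expressed as % MPE.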

CCI-exposed mice [9] = test: Cold plate test, thermal hypersensitivity in neuropathic pain model; format: in vivo, mouse; details: i.t.
Outline: as §1

Chain of DOP receptor (Rattus norvegicus, UniProt P33533) (P33533 whole entry): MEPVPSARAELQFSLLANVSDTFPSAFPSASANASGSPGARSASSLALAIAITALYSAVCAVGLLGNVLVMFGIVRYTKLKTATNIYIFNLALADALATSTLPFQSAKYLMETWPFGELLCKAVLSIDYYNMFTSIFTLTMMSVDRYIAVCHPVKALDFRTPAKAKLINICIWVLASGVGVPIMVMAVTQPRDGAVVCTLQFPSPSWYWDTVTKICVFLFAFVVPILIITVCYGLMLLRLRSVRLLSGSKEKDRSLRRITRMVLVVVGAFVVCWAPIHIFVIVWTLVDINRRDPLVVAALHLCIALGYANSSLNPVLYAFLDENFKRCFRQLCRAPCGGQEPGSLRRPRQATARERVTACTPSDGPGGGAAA

| Compound | Ki (DOP receptor [1]) [nM] | IC50 (MOP receptor [2]) [nM] | Ki (MOP receptor [3]) [nM] | Kb (hNK1 receptors [4]) [nM] | IC50 (DOP receptor [5]) [nM] | Ki (hNK1 receptors [6]) [nM] | further results |
| --- | --- | --- | --- | --- | --- | --- | --- |
| Cc1cc(O)cc(C)c1C[C@H](N)C(=O)N[C@H](CCCNC(=N)N)C(=O)N[C@H]1Cc2ccccc2CN(CCC(=O)N(Cc2cc(C(F)(F)F)cc(C(F)(F)F)c2)C2CC2)C1=O [Compound 6, H-Dmt-D-Arg-Aba-β-Ala-NcPr-3′,5′-(CF3)2-Bn] | 190 | 18 | 47 | 4370 | 16 | 735 |  |
| Cc1cc(O)cc(C)c1C[C@H](N)C(=O)N[C@H](CCCNC(=N)N)C(=O)N[C@H]1Cc2ccccc2CN(CCC(=O)N(Cc2ccccc2)C2CC2)C1=O [Compound 7, H-Dmt-D-Arg-Aba-β-Ala-NcPr-Bn] | 66 | 19 | 2.7 | 6310 | 6.6 | 520 |  |
| Cc1cc(O)cc(C)c1C[C@H](N)C(=O)N[C@H](CCCNC(=N)N)C(=O)N[C@H]1Cc2ccccc2CN(CC(=O)N(Cc2ccccc2)C2CC2)C1=O [Compound 8, H-Dmt-D-Arg-Aba-Gly-NcPr-Bn] | 68 | 10 | 0.3 | 3160 | 11.2 | 95 |  |
| Cc1cc(O)cc(C)c1C[C@H](N)C(=O)N[C@H](CCCNC(=N)N)C(=O)N[C@H]1Cc2ccccc2CN(CCC(=O)N2Cc3ccccc3C2)C1=O [Compound 9, H-Dmt-D-Arg-Aba-β-Ala-isoindoline] | 16 | 5 | 0.2 |  | 2.1 | > 10000 |  |
| Cc1cc(O)cc(C)c1C[C@H](N)C(=O)N[C@H](CCCNC(=N)N)C(=O)N[C@H]1Cc2ccccc2CN(CC(=O)N2Cc3ccccc3C2)C1=O [Compound 10, H-Dmt-D-Arg-Aba-Gly-isoindoline] | 81 | 7.3 | 0.06 | 692000 | 8 | 3500 |  |
| COc1ccccc1CN(C)C(=O)CN1Cc2ccccc2C[C@H](NC(=O)[C@@H](CCCNC(=N)N)NC(=O)[C@@H](N)Cc2c(C)cc(O)cc2C)C1=O [Compound 11, H-Dmt-D-Arg-Aba-Gly-NMe-2′-OMe-Bn] | 26 | 5 | 0.9 | 14500 | 2.4 | 501 |  |
| Cc1cc(O)cc(C)c1C[C@H](N)C(=O)N[C@H](CCCNC(=N)N)C(=O)N[C@H]1Cc2ccccc2CN(CCC(=O)N(C)Cc2ccc3ccccc3c2)C1=O [Compound 12, H-Dmt-D-Arg-Aba-β-Ala-NMe-2′-methylenenaphthyl] | 44 | 9 | 0.4 | 97.7 | 4 | 612 | duration of analgesic effect, tail-flick (naive mice): up to 180 min after administration; analgesic effect, tail-flick (naive mice; doses raised up to ca. 10 nmol): 60–70 % MPE; relative analgesic efficacy among hybrids in neuropathic pain model (CCI-exposed mice [7]): weaker in both tests; duration of effect, von Frey test (CCI-exposed mice [8]): not observable 180 min after administration |
| Cc1cc(O)cc(C)c1C[C@H](N)C(=O)N[C@H](CCCNC(=N)N)C(=O)N[C@H]1Cc2ccccc2CN(CC(=O)N(C)Cc2ccc3ccccc3c2)C1=O [Compound 13, H-Dmt-D-Arg-Aba-Gly-NMe-2′-methylenenaphthyl] | 228 | 3 | 2.8 | 3630 | 10 | 709 | duration of analgesic effect, tail-flick (naive mice): up to 180 min after administration; analgesic effect, tail-flick (naive mice; doses raised up to ca. 10 nmol): 60–70 % MPE; effect in attenuating acute pain (naive mice; measured at three time points after administration): ~ 60 % MPE; relative analgesic efficacy among hybrids in neuropathic pain model (CCI-exposed mice [7]): most efficient analgesic in both tests; response threshold, von Frey test (CCI-exposed mice [8]; lowest tested dose 0.1 nmol): ca. 70 % MPE; duration of effect, von Frey test (CCI-exposed mice [8]): not observable 180 min after administration; influence on response, cold plate test (CCI-exposed mice [9]; 0.1 nmol): did not significantly influence the response; effect at 180 min, cold plate test (CCI-exposed mice [9]; highest dose 10 nmol): provided an effect at 180 min after administration |
| H-Dmt-D-Arg-Aba-Gly-NH2 [Compound 1] |  |  |  |  |  |  | lowest dose raising latency of response to thermal stimuli, tail-flick (naive mice): 0.0013 nmol; analgesic effect in acute pain model (naive mice): ~100 % MPE; analgesic effect in acute pain model (naive mice; at 180 min after administration): > 80 % MPE; analgesic effect, tail-flick (naive mice; highest dose tested 1.3 nmol, lasting up to 180 min): ~100 % MPE; lowest efficacious dose in acute pain model (naive mice; p < 0.05 vs vehicle): 0.001 nmol/5 μL/animal; analgesic effect, von Frey test (CCI-exposed mice [8]; at 30 min): ca. 40 % MPE; analgesic effect, von Frey test (CCI-exposed mice [8]; maximum over doses): ≤ 40 % MPE |
| H-Dmt-D-Arg-Aba-Gly-NMe-3′,5′-(CF3)2-Bn [Compound 3, reference compound] |  |  |  |  |  |  | tail-flick effect compared with parent compound (naive mice): weaker than its parent compound; response latency / alleviation of hypersensitivity in neuropathic pain model (CCI-exposed mice [7]; test not specified or both tests): ca. 60 % MPE |
| H-Dmt-D-Arg-Aba-β-Ala-NH2 [Compound 2] |  |  |  |  |  |  | analgesic effect, tail-flick (naive mice; highest dose tested 1 nmol): ≤ 80 % MPE; influence on response threshold, von Frey test (CCI-exposed mice [8]): no influence on the response threshold; also recorded: not efficacious at all; analgesic effect, cold plate test (CCI-exposed mice [9]; maximum over doses): no more than 20 % MPE |
